Data taken from ChEMBL document CHEMBL5038575, “Novel Functionalized Cannabinoid Receptor Probes: Development of Exceptionally Potent Agonists” (J Med Chem, 2021).
The source made the active and inactive calls. No cut-off for these calls is given here.

Key:
[1] = molecular target: T1, Cannabinoid receptor 2 (Homo sapiens, UniProt P34972); assay: Agonist activity at 3xHA tagged human CB2 receptor expressed in CHO-K1 cells assessed as reduction in forskolin-stimulated cAMP accumulation incubated for 30 mins by cAMP assay; assay type: functional, cell-based
T1 sequence (P34972 whole entry): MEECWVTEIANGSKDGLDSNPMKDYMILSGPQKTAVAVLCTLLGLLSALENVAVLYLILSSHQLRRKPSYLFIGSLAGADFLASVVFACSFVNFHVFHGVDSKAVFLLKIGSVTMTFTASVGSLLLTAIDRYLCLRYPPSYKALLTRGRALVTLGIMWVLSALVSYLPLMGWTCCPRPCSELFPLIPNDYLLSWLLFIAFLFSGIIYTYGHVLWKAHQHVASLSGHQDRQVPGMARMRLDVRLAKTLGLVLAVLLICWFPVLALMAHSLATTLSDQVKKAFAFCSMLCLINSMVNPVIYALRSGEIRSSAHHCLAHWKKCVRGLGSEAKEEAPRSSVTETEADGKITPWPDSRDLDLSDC

[2] = molecular target: T2, Cannabinoid receptor 1 (Homo sapiens, UniProt P21554); assay: Agonist activity at 3xHA tagged human CB1 receptor expressed in CHO-K1 cells assessed as reduction in forskolin-stimulated cAMP accumulation incubated for 30 mins by cAMP assay; assay type: functional, cell-based
T2 sequence (P21554 whole entry): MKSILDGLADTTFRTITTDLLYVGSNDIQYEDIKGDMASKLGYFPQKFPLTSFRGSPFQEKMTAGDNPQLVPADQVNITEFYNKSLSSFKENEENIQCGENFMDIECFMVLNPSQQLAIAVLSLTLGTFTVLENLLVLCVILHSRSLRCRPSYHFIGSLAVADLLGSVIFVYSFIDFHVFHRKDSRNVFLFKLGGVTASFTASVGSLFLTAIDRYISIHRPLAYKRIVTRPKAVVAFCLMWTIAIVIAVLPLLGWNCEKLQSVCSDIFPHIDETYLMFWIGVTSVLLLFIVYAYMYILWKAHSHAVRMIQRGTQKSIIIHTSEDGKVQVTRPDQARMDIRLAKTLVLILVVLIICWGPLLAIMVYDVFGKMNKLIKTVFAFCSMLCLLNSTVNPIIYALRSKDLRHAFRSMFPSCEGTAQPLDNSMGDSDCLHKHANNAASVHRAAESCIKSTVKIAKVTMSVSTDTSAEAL

[3] = molecular target: T1, Cannabinoid receptor 2; assay: Agonist activity at 3xHA tagged human CB2 receptor expressed in CHO-K1 cells assessed as reduction in forskolin-stimulated cAMP accumulation by measuring maximal efficacy incubated for 30 mins by cAMP assay relative to CP-55940; assay type: functional, cell-based; conditions: filed as agonist
Outline: (§1)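 CHO-K1 cells stably expressing 3xHA-tagged CB1 or CB2, plated at 4000 cells/well in Opti-MEM with 1% FBS for 3 h at 37 °C. Cells cotreated with 25 μM RO-20-1724, 20 μM forskolin and agonist for 30 min at 37 °C, then lysed. cAMP read by HTRF (665/620 nm) after 1 h at room temperature in the dark. Data normalized to vehicle and 100 nM CP-55,940; three-parameter nonlinear regression; ≥4 experiments in duplicate.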

[4] = molecular target: Cannabinoid receptor 1 (Rattus norvegicus, UniProt P20272); assay: Displacement of [3H]CP55940 from rat brain membrane CB1 receptor assessed as inhibition constant incubated for 1 hr by TopCount scintillation counting method; assay type: cell membranes
Chain of Cannabinoid receptor 1 (Rattus norvegicus, UniProt P20272) (P20272 whole entry): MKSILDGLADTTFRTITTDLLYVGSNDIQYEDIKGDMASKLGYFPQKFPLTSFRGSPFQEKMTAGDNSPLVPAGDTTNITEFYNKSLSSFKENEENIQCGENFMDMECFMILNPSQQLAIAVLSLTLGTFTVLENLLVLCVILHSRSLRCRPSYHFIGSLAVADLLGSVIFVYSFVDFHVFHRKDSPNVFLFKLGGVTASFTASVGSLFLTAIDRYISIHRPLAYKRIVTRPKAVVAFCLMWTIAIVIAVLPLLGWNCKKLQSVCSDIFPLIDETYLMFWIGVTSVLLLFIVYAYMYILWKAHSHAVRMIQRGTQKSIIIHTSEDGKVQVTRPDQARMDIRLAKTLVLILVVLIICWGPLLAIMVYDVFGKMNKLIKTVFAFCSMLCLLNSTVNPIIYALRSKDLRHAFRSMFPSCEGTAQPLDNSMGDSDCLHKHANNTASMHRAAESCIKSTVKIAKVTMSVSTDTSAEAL
Outline: (§2)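 Competition binding against [³H]CP-55,940. CB1 from rat brain membranes; CB2 from membranes of HEK293 cells expressing mouse or human CB2. IC50 obtained by nonlinear regression and converted to Ki. Three independent experiments in triplicate; mean with SEM.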

[5] = molecular target: T2, Cannabinoid receptor 1; assay: Agonist activity at 3xHA tagged human CB1 receptor expressed in CHO-K1 cells assessed as reduction in forskolin-stimulated cAMP accumulation by measuring maximal efficacy incubated for 30 mins by cAMP assay relative to CP-55940; assay type: functional, cell-based; conditions: filed as agonist; outline: as §1
[6] = molecular target: Cannabinoid receptor 1 (Rattus norvegicus) (UniProt P20272); assay: Displacement of [3H]CP55940 from rat brain membrane CB1 assessed as reduction in maximum binding capacity at 4 nM incubated for 1 hr by TopCount scintillation counting method relative to control; assay type: cell membranes
Chain of Cannabinoid receptor 1 (Rattus norvegicus) (P20272 whole entry): as above
Outline: (§3)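 Wash-resistant binding. […] Saturation binding used 25 μg protein, [³H]CP-55,940 at 0.5–23.8 nM and 4 μM unlabeled CP-55,940 for nonspecific binding, 1 h at 30 °C. Samples were filtered and counted by scintillation. Bmax came from one-site fits; % reduction was taken versus untreated control.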

[7] = molecular target: Cannabinoid receptor 2 (Mus musculus, UniProt P47936); assay: Displacement of [3H]CP55940 from mouse CB2 expressed in HEK293 cell membrane assessed as inhibition constant incubated for 1 hr by TopCount scintillation counting method; assay type: cell membranes; outline: as §2
Chain of Cannabinoid receptor 2 (Mus musculus, UniProt P47936) (P47936 whole entry): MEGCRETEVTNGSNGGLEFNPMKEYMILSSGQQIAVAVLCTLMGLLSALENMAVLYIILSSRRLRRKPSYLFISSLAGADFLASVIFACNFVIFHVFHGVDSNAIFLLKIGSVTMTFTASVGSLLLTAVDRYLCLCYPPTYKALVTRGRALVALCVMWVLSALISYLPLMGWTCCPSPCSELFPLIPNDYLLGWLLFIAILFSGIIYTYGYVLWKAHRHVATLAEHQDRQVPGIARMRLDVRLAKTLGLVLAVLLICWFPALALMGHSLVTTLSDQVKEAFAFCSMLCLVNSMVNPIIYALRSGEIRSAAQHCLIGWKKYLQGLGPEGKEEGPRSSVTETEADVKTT

[8] = molecular target: T1, Cannabinoid receptor 2; assay: Displacement of [3H]CP55940 from CB2 (unknown origin) assessed as reduction in maximum binding capacity at 4 nM incubated for 1 hr by TopCount scintillation counting method relative to control; outline: as §3
[9] = molecular target: T1, Cannabinoid receptor 2; assay: Displacement of [3H]CP55940 from human CB2 expressed in HEK293 cell membrane assessed as inhibition constant incubated for 1 hr by TopCount scintillation counting method; assay type: cell membranes; outline: as §2
[10] = tested on: Mus musculus; assay: Antinociceptive activity in CD-1 mouse model of thermal-induced nociception assessed as increase in tail withdrawal latency administered intraperitonially for 6 hrs by tail flick test; assay type: functional; conditions: CD-1, ip
Outline: (§4)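 Male CD-1 mice, 25–30 g, n = 6/dose, each used once. Drug was dissolved in 2% DMSO, 4% Tween 80 and 4% propylene glycol, then diluted with saline, and given ip at 10 mL/kg. Tail immersed in a 52 °C water bath; latency recorded at baseline and at 20, 60, 180 and 360 min after injection. Results expressed as % maximum possible effect; ED50 given with 95% CI.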

[11] = Toxicity in C57BL/6 mouse assessed as reduction in locomotion at 0.1 to 1 mg/kg, ip measured after 20 mins; assay type: organism-based; conditions: in vivo, dose 0.1-1 mg/kg
Outline: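 C57BL/6 mice, n = 6–7/treatment, given ip drug in 2% DMSO/1% Tween 80/saline at 0.1–1.0 mg/kg. Habituated to the apparatus in the morning. Placed in an infrared beam activity monitor 20 min after injection; ambulatory and horizontal counts recorded over 10 min.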

[12] = tested on: Mus musculus; assay: Induction of hypothermia in C57BL/6 mouse assessed as reduction in body temperature at 0.1 mg/kg, ip measured after 24 hrs; assay type: toxicity, organism-based; conditions: in vivo
[13] = tested on: Mus musculus; assay: Antinociceptive activity in CD-1 mouse model of thermal-induced nociception assessed as maximum efficacy causing increase in tail withdrawal latency at 0.03 to 1 mg/kg, ip measured 20 mins post-injection by tail flick test; assay type: functional, organism-based; conditions: dose 0.03-1 mg/kg; outline: as §4
[14] = Toxicity in […] mouse assessed as reduction in gastrointestinal motility by measuring colonic expulsion at 0.1 mg/kg, ip measured after 20 to 220 mins; assay type: organism-based; conditions: in vivo, time 20-220 min
Outline: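 Mice, n = 6–7/treatment, given vehicle (DMSO/Tween 80/saline 2:1:17) or 0.1 mg/kg ip. At 20, 120 and 220 min, under light isoflurane, a 2.5 mm glass bead was inserted 2 cm into the rectum. Time to bead expulsion was recorded.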

[15] = tested on: Mus musculus; assay: Antinociceptive activity in CD-1 mouse model of thermal-induced nociception assessed as maximum efficacy causing increase in tail withdrawal latency administered intraperitonially for 6 hrs by tail flick test; assay type: functional, organism-based; conditions: dose 0.03-1 mg/kg; outline: as §4
[16] = tested on: Mus musculus; assay: Antinociceptive activity in CD-1 mouse model of thermal-induced nociception assessed as maximum efficacy causing increase in tail withdrawal latency at 0.03 mg/kg, ip measured 60 mins post-injection by tail flick test; assay type: functional, organism-based; outline: as §4
[17] = molecular target: Cannabinoid receptor 1 (Rattus norvegicus) (UniProt P20272); assay: Displacement of [3H]CP55940 from rat brain membrane CB1 assessed as reduction in maximum binding capacity at 4 nM incubated for 1 hr followed by compound washout and measured after 60 to 180 mins by TopCount scintillation counting method; assay type: cell membranes; conditions: filed as agonist

| SMILES | EC50 [1] | EC50 [2] | Emax [3] | Ki [4] | Emax [5] | Bmax ([6]; filed as agonist) | Ki [7] | Bmax ([8]; filed as agonist) | Ki [9] | Bmax [8] | also measured |
| --- | --- | --- | --- | --- | --- | --- | --- | --- | --- | --- | --- |
| CC(C)(CCCCCCN=C=S)c1cc(O)c2c(c1)OC(C)(C)[C@@H]1CC[C@@H](CO)C[C@@H]21 | 5.5 nM | 5.8 nM | 107% | 0.39 nM | 96% | 65% | 0.8 nM | 75% | 3.15 nM | – | – |
| CC1(C)Oc2cc(C3(CCCCCCCC#N)CCCC3)cc(O)c2[C@@H]2C[C@H](CO)CC[C@H]21 | – | – | – | 0.5 nM | – | 60% | 0.9 nM | 40% | 0.4 nM | – | – |
| CC1(C)Oc2cc(C3(CCCCCCCC#N)CCCC3)cc(O)c2[C@@H]2C[C@H](CN=[N+]=[N-])CC[C@H]21 | – | – | – | 0.3 nM | – | – | 1.4 nM | – | 0.3 nM | – | Activity [6]: inactive; Activity [8]: inactive |
| CC1(C)Oc2cc(C3(CCCCCCN=[N+]=[N-])CCCC3)cc(O)c2[C@@H]2C[C@H](CO)CC[C@H]21 | – | – | – | 0.4 nM | – | 87% | 0.8 nM | 65% | 0.8 nM | – | – |
| CC1(C)Oc2cc(C3(CCCCCCCC#N)CCCC3)cc(O)c2[C@@H]2C[C@H](CN=C=S)CC[C@H]21 | – | – | – | 0.4 nM | – | – | 1.9 nM | – | 0.6 nM | – | Activity [6]: inactive; Activity [8]: inactive |
| CCCCCCC(C)(C)c1cc(O)c2c(c1)OC(C)(C)[C@@H]1CC[C@@H](CO)C[C@@H]21 | – | – | – | 3 nM | – | – | – | – | 2.1 nM | – | Activity [6]: inactive; Activity [8]: inactive |
| CC1(C)Oc2cc(C3(CCCCCCC#N)CCCC3)cc(O)c2[C@@H]2C[C@H](CO)CC[C@H]21 | 0.96 nM | 0.31 nM | 61% | 0.8 nM | 112% | 68% | 1 nM | 45% | 1.4 nM | – | – |
| CC(C)(CCCCCCN=[N+]=[N-])c1cc(O)c2c(c1)OC(C)(C)[C@@H]1CC[C@@H](CO)C[C@@H]21 | 0.77 nM | 0.098 nM | 72% | 0.41 nM | 99% | 75% | 0.8 nM | 63% | 1.4 nM | – | – |
| CC1(C)Oc2cc(C3(CCCCCCN=C=S)CCCC3)cc(O)c2[C@@H]2C[C@H](CO)CC[C@H]21 | 2.7 nM | 0.52 nM | 57% | 1.1 nM | 104% | – | 0.9 nM | – | 1.3 nM | 34% | Bmax [6]: 39% |
| CC1(C)Oc2cc(C3(CCCCCCCN=C=S)CCCC3)cc(O)c2[C@@H]2C[C@H](CN=C=S)CC[C@H]21 | – | – | – | 37.6 nM | – | – | 14.6 nM | – | 4.2 nM | 15% | Bmax [6]: 37% |
| CC1(C)Oc2cc(C3(CCCCCCCN=C=S)CCCC3)cc(O)c2[C@@H]2C[C@H](CO)CC[C@H]21 | 0.39 nM | 0.43 nM | 74% | 0.4 nM | 105% | 51% | 1.1 nM | – | 1 nM | 19% | – |
| CC(C)(CCCCCCC#N)c1cc(O)c2c(c1)OC(C)(C)[C@@H]1CC[C@@H](CO)C[C@@H]21 | 0.38 nM | 0.088 nM | 70% | 0.4 nM | 103% | 76% | 0.8 nM | 60% | 0.4 nM | – | ED50 [10]: 0.12 mg/kg; Activity [11]: Toxic; Activity [12]: Toxic; Activity [13]: Active; Activity [14]: Toxic; Activity [15]: Dose-Dependent Effect; Activity [16]: inactive; Activity [17]: Active |
| CC1(C)Oc2cc(C3(CCCCCCCN=[N+]=[N-])CCCC3)cc(O)c2[C@@H]2C[C@H](CN=[N+]=[N-])CC[C@H]21 | – | – | – | 0.7 nM | – | – | 1.2 nM | – | 1.5 nM | 21% | Bmax [6]: 28% |
| CC1(C)Oc2cc(C3(CCCCCCCN=[N+]=[N-])CCCC3)cc(O)c2[C@@H]2C[C@H](CO)CC[C@H]21 | – | – | – | 0.5 nM | – | 48% | 1.6 nM | – | 1.5 nM | 37% | – |
